Consider one compound from ChEMBL document CHEMBL1649530, “Pharmacokinetics and pharmacodynamics of a novel triazole, isavuconazole: mathematical modeling, importance of tissue concentrations, and impact of immune status on antifungal effect” (Antimicrob Agents Chemother, 2009).

A word on the MIC: it is the lowest concentration that inhibits growth of the organism. Lower therefore signals greater potency.

Molecules are shown by their SMILES. Values after ≈ are worked out from the molar mass of the structure shown. Active and inactive are the calls of the source. The calls are words filed in the database; no cut-off is given here.

Data set [1] is described as follows: Ratio of AUC to MIC in mouse infected with Candida albicans FA/6862 at 3.37 mg/kg, sc QID. To be noted: route subcutaneous.
Data set [2] is described as follows: Ratio of AUC to MIC in mouse infected with Candida albicans FA/6862 at 3.27 mg/kg, sc administered as single dose. It counts as functional. To be noted: route subcutaneous.
The test system of data set [3] is Candida albicans. Kind of data set: Antifungal activity against Candida albicans FA/6862 infected in mouse assessed as fungal load per gram of kidney at 1.6 to 28 mg/kg, sc measured after 29 hrs postinfection. The note with it: dose mg/kg 1.6-28; route subcutaneous.
The test system of data set [4] is Candida albicans. Kind of data set: Antifungal activity against Candida albicans FA/6862 assessed as postantifungal effect at =< 1 time MIC by CLSI M27-A2 method. It counts as functional, organism-based. An outline of the steps:
(§1)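 Log-phase organism washed in PBS, resuspended at 1 × 10^6 CFU/ml in warmed RPMI 1640 + 2% glucose, pre-incubated 30 min at 37°C. Drug added at 1/10× to 100× MIC for 3 h, then washed twice and regrown in drug-free RPMI. Quantitative subcultures hourly to 8 h, then 14 and 24 h. PAFE = delay in reaching +1 log10 CFU/ml versus drug-free controls.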

A short description of data set [5]: Ratio of AUC to MIC in mouse infected with Candida albicans FA/6862 at 1.63 mg/kg, sc BID. It counts as functional. The note with it: route subcutaneous.
Data set [6] can be described thus: Ratio of AUC to MIC in mouse infected with Candida albicans FA/6862 at 4.06 mg/kg, sc BID. The class given is functional. The note with it: route subcutaneous.
The nature of data set [7]: Ratio of AUC to MIC in mouse infected with Candida albicans FA/6862 at 13.48 mg/kg, sc administered as single dose. To be noted: route subcutaneous. It counts as functional.
For data set [8], the system named is Candida albicans. Kind of data set: Antifungal activity against Candida albicans FA/6862 assessed as postantifungal effect at 2 times MIC by CLSI M27-A2 method. It counts as functional. The procedure, abridged: as §1
The nature of data set [9]: Ratio of AUC to MIC in mouse infected with Candida albicans FA/6862 at 1.34 mg/kg, sc QID. It counts as functional. To be noted: route subcutaneous.
Data set [10] can be described thus: Ratio of AUC to MIC in mouse infected with Candida albicans FA/6862 at 6.74 mg/kg, sc BID. It counts as functional. To be noted: route subcutaneous.
Data set [11] relates to Candida albicans. Nature of the data set: Antifungal activity against Candida albicans FA/6862 assessed as postantifungal effect at 5 to 100 times MIC by CLSI M27-A2 method. It counts as functional. An outline of the steps: as §1
Data set [12] is described as follows: Ratio of AUC to MIC in mouse infected with Candida albicans FA/6862 at 2.03 mg/kg, sc QID. The class given is functional. The note with it: route subcutaneous.
The nature of data set [13]: Ratio of AUC to MIC in mouse infected with Candida albicans FA/6862 at 2.67 mg/kg, sc BID. To be noted: route subcutaneous. The class given is functional.
Data set [14] deals with Candida albicans. Kind of data set: Antifungal activity against Candida albicans FA/6862 by CLSI M27-A2 method. It counts as functional. The procedure, abridged: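 Broth microdilution per CLSI M27-A2. Run in duplicate on three separate occasions; modal MIC used.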
A short description of data set [15]: Terminal half life in mouse at 1.6 to 13 mg/kg, sc. The note with it: in vivo, read-out: beta t1/2 (converted). The arrangement: dose 1.6-13 mg/kg, route subcutaneous. The class given is ADME, organism-based. The procedure, abridged: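 Infected, cyclophosphamide-neutropenic mice given single sc doses. Plasma collected by cardiac puncture at 0.5–24 h, three mice per time point. Plasma stabilized with citric acid and assayed by LC-MS/MS. Half-life derived from a population PK model co-fitting plasma, kidney and fungal burden data.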

The nature of data set [16]: Ratio of AUC to MIC in mouse infected with Candida albicans FA/6862 at 0.82 mg/kg, sc QID. It counts as functional. The note with it: route subcutaneous.
Data set [17] in a line: Ratio of AUC to MIC in mouse infected with Candida albicans FA/6862 at 5.35 mg/kg, sc administered as single dose. It counts as functional. To be noted: route subcutaneous.
Data set [18] can be described thus: Ratio of AUC to MIC in mouse infected with Candida albicans FA/6862 at 8.12 mg/kg, sc administered as single dose. The class given is functional. To be noted: route subcutaneous.

With `C[C@@H](c1nc(-c2ccc(C#N)cc2)cs1)[C@](O)(Cn1cncn1)c1cc(F)ccc1F` [ISAVUCONAZOLE], the RatioAUC/MIC in data set [1] is recorded as 1544.75; in [2], 387.75; in data set [5], 384.25; in data set [6], 960.25; in data set [7], 1599.75; in data set [9], 614.25. For the same compound, the RatioAUC/MIC in data set [10] is reported as 1584.5; in [12], 930.5; in [13], 633.75; in [16], 372.25; in data set [17], 630; in data set [18], 969.5. In the data set with Candida albicans [3], the log10cfu is 5.5. Besides, in the data set on Candida albicans [4], the result was inactive. For the same compound, the figures for the Time in the data set with Candida albicans [8] and with Candida albicans [11] were 2 h and 5 h, respectively. The compound further gave an MIC in the data set on Candida albicans [14] of 4 ng/mL (≈ 9.14 nM). In addition, the half-life in data set [15] was 3.41 h.
